Reference: ChEMBL document CHEMBL3352678, “Synthesis and acetylcholinesterase inhibitory activity of Mannich base derivatives flavokawain B” (Bioorg Med Chem Lett, 2014)

Legend:
[1] = biological target: T1, Acetylcholinesterase (Rattus norvegicus, UniProt P37136); assay: Inhibition of Sprague-Dawley rat brain AChE using acetylthiocholin iodide as substrate preincubated for 25 mins by Ellman's/UV-vis spectroscopy analysis
T1 sequence (P37136 whole entry): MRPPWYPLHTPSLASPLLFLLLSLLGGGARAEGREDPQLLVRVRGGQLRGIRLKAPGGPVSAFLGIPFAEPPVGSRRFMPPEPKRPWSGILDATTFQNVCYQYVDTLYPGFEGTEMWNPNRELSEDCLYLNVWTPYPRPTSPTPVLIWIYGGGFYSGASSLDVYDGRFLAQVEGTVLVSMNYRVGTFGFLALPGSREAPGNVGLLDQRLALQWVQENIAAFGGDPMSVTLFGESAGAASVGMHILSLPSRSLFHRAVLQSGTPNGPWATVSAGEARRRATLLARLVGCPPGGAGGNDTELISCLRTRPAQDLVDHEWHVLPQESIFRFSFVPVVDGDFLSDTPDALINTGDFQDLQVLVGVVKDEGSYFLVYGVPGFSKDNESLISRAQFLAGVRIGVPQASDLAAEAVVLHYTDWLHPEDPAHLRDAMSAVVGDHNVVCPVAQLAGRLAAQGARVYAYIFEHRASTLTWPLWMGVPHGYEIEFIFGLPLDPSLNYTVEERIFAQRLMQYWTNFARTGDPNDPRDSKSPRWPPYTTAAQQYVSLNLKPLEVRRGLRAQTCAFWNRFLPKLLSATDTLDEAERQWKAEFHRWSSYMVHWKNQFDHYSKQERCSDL
Method in brief: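 Modified Ellman's method. Inhibition ratio was calculated from absorbance of the AChE-catalysed reaction product. IC50 was taken as the concentration causing 50% loss of enzyme activity.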

[2] = Octanol-buffer partition coefficient, log p of the compound at pH 7.4 for 24 hrs by shake flask method; type: physicochemical
Method in brief: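 Partitioning between n-octanol and buffer at pH 7.4 by the classical shake-flask method. Compound in each phase quantified by reverse-phase HPLC. log P calculated from the phase distribution.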

[3] = biological target: T1, Acetylcholinesterase; assay: Inhibition of Sprague-Dawley rat brain AChE using acetylthiocholin iodide as substrate by Michaelis-Menten equation
Method in brief: (§1)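 Kinetic analysis: Km and vmax were determined at several inhibitor concentrations. Ki for the free enzyme came from a linear replot of slope against inhibitor concentration. Ki′ for the enzyme–substrate complex came from a linear replot of intercept against inhibitor concentration.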

[4] = biological target: T1, Acetylcholinesterase; assay: Inhibition of Sprague-Dawley rat brain AChE by Michaelis-Menten equation; method in brief: as §1

| SMILES | IC50 [1] [µM] | logD at 24 h [2] | Ki [3] [µM] | Ki [4] [µM] |
| --- | --- | --- | --- | --- |
| COc1cc(OC)c(C(=O)/C=C/c2ccccc2)c(O)c1CN1CCN(C)CC1 | 12.4 | 1.58 | – | – |
| COc1cc(OC)c(C(=O)/C=C/c2ccccc2)c(O)c1CN1CCOCC1 | 265 | 1.63 | – | – |
| CCCN(CCC)Cc1c(OC)cc(OC)c(C(=O)/C=C/c2ccccc2)c1O | 54.8 | 1.77 | – | – |
| COc1cc(OC)c(C(=O)/C=C/c2ccccc2)c(O)c1CN(C)C | 18.8 | 1.61 | – | – |
| COc1cc(OC)c(C(=O)/C=C/c2ccccc2)c(O)c1CN1CCCC1 | 16.1 | 1.74 | – | – |
| COc1cc(OC)c(C(=O)/C=C/c2ccccc2)c(O)c1CN1CCCCC1 | 4.15 | 1.75 | 4.58 | 2.75 |
| CCN(CC)Cc1c(OC)cc(OC)c(C(=O)/C=C/c2ccccc2)c1O | 15.1 | 1.69 | – | – |
